Screening data: PubChem, several laboratories
A selection: hits, their analogues and other compounds. The true share with any hit is near 4.1%.
KCNQ1 pot – potentiators or activators of human KCNQ1 potassium channel; P51787; CHO-K1 KCNQ1, thallium flux FluxOR fluorescence; hits give high values; B-score at 10 µM; actives 0.35% (n = 310,000); AID 2648;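 active means fluorescence ratio B-score, a plate-corrected score, at least three library SD, with initial intensity B-score within 5 SD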
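Schedule – 37 °C overnight plating, 90-min dark dye load, 20-min compound pretreatment · System – stable KCNQ1 CHO-K1 line · Probe or stimulus – thallium- and potassium-containing depolarizing buffer · Measured by – kinetic FluxOR fluorescence, 10 s baseline plus 110 s post-stimulus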
hERG rescue – hERG (human) protection from proarrhythmic block. Q12809. CHO-hERG, FluxOR thallium flux, dofetilide IC70 present. activation (rescue from dofetilide block), less the hit threshold, % at 10 µM. actives 0.51% (n = 310,000);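 active means activation above the mean of controls blocked by dofetilide plus 5 SD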;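 further: thallium influx through hERG after potassium depolarization seen as dye fluorescence rise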
KCNK3 block – human KCNK3 channel inhibition, primary screen; CHO-KCNK3 thallium flux, FluxOR fluorescence; hits give low values; B-score at 10 µM; actives 0.84% (n = 340,000); AID 602410;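 active means B-score under library mean minus 4 SD, starting fluorescence ratio at most library mean plus 5 SD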;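 further: more negative B-score means stronger inhibition of thallium flux through KCNK3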
KCNQ1 inh – inhibitors of human KCNQ1 potassium channel. CHO-K1 KCNQ1, FluxOR thallium flux fluorescence; hits give high values. B-score at 10 µM. actives 1.3% (n = 310,000);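 active means compounds whose thallium flux B-score, printed positive for inhibition, exceeds three library SD while starting fluorescence stays within three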;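 further: channel opened by potassium depolarization with thallium stimulus after 20 min compound exposure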
KCNK9 inh – inhibitors of human KCNK9 two-pore domain potassium channel | Q9NPC2 | HEK293 KCNK9, FluxOR thallium flux fluorescence; hits give low values | B-score at 10 µM | actives 1.2% (n = 310,000) | AID 488922;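 active means ratio B-score over 3 SD below the library mean, with starting fluorescence within 5 SD of its mean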;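 further: negative B-score means less thallium flux so channel inhibition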
Target sequence (Q9NPC2 whole entry, looked up, the tested form may be a part): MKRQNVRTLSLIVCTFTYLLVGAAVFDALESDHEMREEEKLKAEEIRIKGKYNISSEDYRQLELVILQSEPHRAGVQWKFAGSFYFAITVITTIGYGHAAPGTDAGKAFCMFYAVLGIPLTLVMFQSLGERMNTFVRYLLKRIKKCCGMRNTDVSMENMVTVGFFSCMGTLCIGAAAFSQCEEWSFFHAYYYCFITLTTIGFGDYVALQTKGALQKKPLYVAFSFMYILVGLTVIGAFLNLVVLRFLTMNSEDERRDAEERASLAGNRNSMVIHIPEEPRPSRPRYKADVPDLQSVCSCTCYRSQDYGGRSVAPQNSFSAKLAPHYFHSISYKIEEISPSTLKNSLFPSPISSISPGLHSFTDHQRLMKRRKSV
KCC2 mod – modulates chloride dependent transport by human KCC2; actives 2.2% (n = 190,000); Q9H2X9; B-score of Tl+ flux slope (higher = more flux/activation; lower = inhibition) at 10 µM; KCC2 cells, thallium flux FluoZin-2 fluorescence;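 active means thallium flux slope and its plate-corrected score both differing from the plate sample mean at a set confidence after two filtering rounds, in either direction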;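 further: slope of fluorescence scaled to starting intensity during 10 to 20 s after thallium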
KCNK9 block conf – confirmation of human KCNK9 potassium channel inhibitors | actives 43% (n = 4,900) | HEK293 KCNK9 cells, FluxOR thallium flux fluorescence | AID 492992 | inhibition, % at 10 µM | shares compounds with KCNK9 inh;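 active means thallium signal inhibited by more than 5 SD of the compound-free buffer control wells, on both duplicate plates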;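 further: 0% = assay buffer control wells without compound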
Kir21 sel – mouse Kir2.1 off-target activity of KCNK9 modulators; shares compounds with KCNK9 inh; actives 4% (n = 4,900); inhibition, % at 10 µM; Kir2.1 cells, FluxOR thallium flux fluorescence; AID 492993;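 active means thallium signal drop more than 5 SD beyond the mean of the no-compound control wells, seen in both duplicate plates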;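 further: signal is fluorescence rise after thallium addition divided by baseline fluorescence; plate controls were assay buffer only for no effect and full block by chlorpromazine control for full effect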
HEK293 Tl ctr – non-induced cell nonspecific activity of KCNK9 modulators; actives 40% (n = 4,900); inhibition, % at 10 µM; non-induced KCNK9-HEK293, FluxOR thallium flux; shares compounds with KCNK9 inh;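 active means thallium signal drop beyond 5 SD of the untreated control mean, on both duplicate plates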;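 further: plate controls were buffer only IC0 wells for no effect and SID17386958 at its maximal inhibitory level for full effect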
Starred values were filed as active, the others as inactive.

Results for COc1ccc(C/C(=N\O)c2ccc(OC)cc2)cc1 ?
KCNQ1 pot: inactive; hERG rescue: -10; KCNK3 block: inactive; KCNQ1 inh: inactive; KCNK9 inh: inactive; KCC2 mod: 0.63; KCNK9 block conf: inactive; Kir21 sel: inactive; HEK293 Tl ctr: inactive

Results for CSc1cccc(NC(=O)C2CCN(C(=O)c3ccccc3C)CC2)c1 ?
KCNQ1 pot: inactive; hERG rescue: -8; KCNK3 block: inactive; KCNQ1 inh: inactive; KCNK9 inh: inactive; KCC2 mod: 0.053; KCNK9 block conf: inactive; Kir21 sel: inactive; HEK293 Tl ctr: inactive

Results for CC(C)CS(=O)(=O)C1=NN2C(=N)/C(=C\c3ccc(OC(=O)c4ccco4)cc3)C(=O)N=C2S1 ?
KCNQ1 pot: inactive; hERG rescue: -30; KCNK3 block: inactive; KCNQ1 inh: inactive; KCNK9 inh: inactive; KCNK9 block conf: inactive; Kir21 sel: inactive; HEK293 Tl ctr: inactive

Results for CCCCN(CC(O)COc1cccc(C)c1)CC(O)COc1cccc(C)c1 (centres undefined) ?
KCNQ1 pot: inactive; hERG rescue: -18; KCNK3 block: inactive; KCNQ1 inh: inactive; KCNK9 inh: inactive; KCNK9 block conf: inactive; Kir21 sel: inactive; HEK293 Tl ctr: 42%*

What do the screens show for `O=C(c1cccs1)N(Cc1ccco1)c1nc(-c2ccc(F)cc2)cs1`?
KCNQ1 pot: inactive; hERG rescue: -6; KCNK3 block: -14*; KCNQ1 inh: 6*; KCNK9 inh: -14*; KCC2 mod: 0.049; KCNK9 block conf: 64%*; Kir21 sel: inactive; HEK293 Tl ctr: 48%*

Results for C[C@H](CO)N1C[C@H](C)[C@@H](CN(C)S(=O)(=O)c2ccccc2)Oc2ccc(NS(=O)(=O)c3cccs3)cc2C1=O ?
KCNK3 block: inactive

How did C/C(=C\c1ccccc1)CN1CCN(c2ccccc2)CC1 do in these assays?
KCNQ1 pot: inactive; hERG rescue: -13; KCNK3 block: inactive; KCNQ1 inh: inactive; KCNK9 inh: inactive; KCC2 mod: 0.2; KCNK9 block conf: inactive; Kir21 sel: inactive; HEK293 Tl ctr: inactive

How did O=C(N/N=C/c1cc(Br)ccc1OC(=O)c1ccc(Br)cc1)c1ccncc1 do in these assays?
KCNQ1 pot: inactive; hERG rescue: -12; KCNK3 block: inactive; KCNQ1 inh: inactive; KCNK9 inh: -12*; KCNK9 block conf: 45%*; Kir21 sel: inactive; HEK293 Tl ctr: 34%*

Results for Cc1ccccc1CSCCNC(=O)CCSc1ccccc1 ?
KCNQ1 pot: inactive; hERG rescue: -20; KCNK3 block: inactive; KCNQ1 inh: inactive; KCNK9 inh: inactive; KCC2 mod: -3.2; KCNK9 block conf: inactive; Kir21 sel: inactive; HEK293 Tl ctr: inactive

What do the screens show for `COc1ccccc1CN1C[C@@H]2C[C@@H](c3ccccc3C)N3CCC[C@@]23C1=O`?
KCNQ1 pot: inactive; hERG rescue: -8; KCNK3 block: inactive; KCNQ1 inh: inactive; KCNK9 inh: inactive; KCC2 mod: -2.1; KCNK9 block conf: inactive; Kir21 sel: inactive; HEK293 Tl ctr: inactive

How did COc1cc(C(=O)NC2CC(C)(C)CC(C)(C)C2)ccc1OC1CCN(C(C)=O)CC1 do in these assays?
KCNQ1 pot: inactive; hERG rescue: -9; KCNK3 block: inactive; KCNQ1 inh: inactive; KCNK9 inh: inactive

Results for COc1ccc(C(=O)C2CCCN(C(=O)c3n[nH]c4c3CCCC4)C2)cc1OC (centres undefined) ?
KCNQ1 pot: inactive; hERG rescue: -11; KCNK3 block: inactive; KCNQ1 inh: inactive; KCNK9 inh: inactive; KCC2 mod: -0.88

What do the screens show for `CCOC(=O)[C@H]1[C@H]2COc3cc(OC)ccc3[C@@H]2N2C(=O)CN(Cc3ccc(OC)cc3)C(=O)[C@@]12C`?
KCNK3 block: inactive

Results for Cc1cc(OCc2cccc(Cl)c2)c(C)cc1CN1CCOCC1 ?
KCNQ1 pot: inactive; hERG rescue: -18; KCNK3 block: inactive; KCNQ1 inh: inactive; KCNK9 inh: -14*; KCC2 mod: -0.14; KCNK9 block conf: 52%*; Kir21 sel: inactive; HEK293 Tl ctr: 32%*

Results for COC(=O)c1sccc1NC(=O)CC1NCCNC1=O (centres undefined) ?
KCNQ1 pot: inactive; hERG rescue: -2; KCNK3 block: inactive; KCNQ1 inh: inactive; KCNK9 inh: inactive; KCC2 mod: 0.02

Results for COc1ccccc1CN1C[C@@H]2C[C@@H](c3ccc(C)cc3)N3CCC[C@@]23C1=O ?
KCNQ1 pot: inactive; hERG rescue: -10; KCNK3 block: inactive; KCNQ1 inh: inactive; KCNK9 inh: inactive; KCC2 mod: 0.62

How did CCn1c(C(=O)N2CCCC(C(=O)NCCCc3ccccc3)C2)cc2sccc21 (centres undefined) do in these assays?
KCNQ1 pot: inactive; hERG rescue: -9; KCNK3 block: inactive; KCNQ1 inh: inactive; KCNK9 inh: inactive; KCNK9 block conf: inactive; Kir21 sel: inactive; HEK293 Tl ctr: inactive

Results for Cc1ccc(S(=O)(=O)N(C)c2ccc(OCC(=O)OCc3cccc(Br)c3)cc2)cc1 ?
KCNK3 block: inactive

What do the screens show for `O=C(Nc1cc([N+](=O)[O-])ccc1O)c1cccc(C(=O)Nc2cc([N+](=O)[O-])ccc2O)c1`?
KCNQ1 pot: inactive; hERG rescue: -5; KCNK3 block: inactive; KCNQ1 inh: inactive; KCNK9 inh: inactive

Results for O=S(=O)(c1cccc(F)c1)N1CCN(Cc2ccc3c(c2)OCO3)CC1 ?
KCNQ1 pot: inactive; hERG rescue: -10; KCNK3 block: inactive; KCNQ1 inh: inactive; KCNK9 inh: inactive; KCNK9 block conf: inactive; Kir21 sel: inactive; HEK293 Tl ctr: inactive

What do the screens show for `Cc1ccc(C(=O)OCC(=O)c2c[nH]c3ccccc23)cc1`?
KCNQ1 pot: inactive; hERG rescue: -5; KCNK3 block: inactive; KCNQ1 inh: inactive; KCNK9 inh: inactive; KCC2 mod: 0.84

What do the screens show for `CC1CC(C)CN(c2ccc(C(=O)NCc3ccc4c(c3)OCO4)cc2[N+](=O)[O-])C1` (centres undefined)?
KCNQ1 pot: inactive; hERG rescue: -4; KCNK3 block: inactive; KCNQ1 inh: inactive; KCNK9 inh: -8.5*; KCNK9 block conf: 43%*; Kir21 sel: inactive; HEK293 Tl ctr: inactive
